Data published in ChEMBL document CHEMBL1681672, “Antitumor agents 283. Further elaboration of desmosdumotin C analogs as potent antitumor agents: activation of spindle assembly checkpoint as possible mode of action” (2011).
The source made the active and inactive calls. The rule behind the calls is not given here.

Assays:
[1] = Antiproliferative activity against human KBVIN cells expressing P-glycoprotein after 3 days by sulforhodamine B assay; type: functional; conditions: 72 h, read-out: ED50 (the source's name)
Outline: (§1)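 Cells were seeded from freshly trypsinized suspensions at 1500–7500 cells/well and dosed from DMSO-diluted stock. After 3 days of culture, attached cells were fixed with cold 50% TCA and stained with 0.4% SRB. Bound dye was solubilized and absorbance read at 562 nm. ED50 is the concentration giving 50% growth reduction versus untreated cells, averaged from at least three independent determinations. Cells were grown in RPMI-1640 with 25 mM HEPES, 10% FBS and kanamycin.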

[2] = test system: KB; experiment: Antiproliferative activity against human KB cells after 3 days by sulforhodamine B assay; type: functional; conditions: 72 h, read-out: ED50 (the source's name); outline: as §1
[3] = test system: 1A9; experiment: Antiproliferative activity against human 1A9 cells after 3 days by sulforhodamine B assay; type: functional; conditions: 1A9, 72 h, read-out: ED50 (the source's name); outline: as §1
[4] = test system: A549; experiment: Antiproliferative activity against human A549 cells after 3 days by sulforhodamine B assay; type: functional; conditions: A549, 72 h, read-out: ED50 (the source's name); outline: as §1
[5] = test system: HepG2; experiment: Antiproliferative activity against human HepG2 cells after 3 days by sulforhodamine B assay; type: functional; conditions: for EC50: HepG2, 72 h, read-out: ED50 (the source's name); outline: as §1
[6] = test system: HCT-8; experiment: Antiproliferative activity against human HCT8 cells after 3 days by sulforhodamine B assay; type: functional; conditions: HCT-8, 72 h, read-out: ED50 (the source's name); outline: as §1
[7] = test system: MCF7; experiment: Antiproliferative activity against human MCF7 cells after 3 days by sulforhodamine B assay; type: functional; conditions: MCF7, 72 h, read-out: ED50 (the source's name)
[8] = test system: PC-3; experiment: Antiproliferative activity against human PC3 cells after 3 days by sulforhodamine B assay; type: functional; conditions: for EC50: PC-3, 72 h, read-out: ED50 (the source's name); outline: as §1
[9] = Upregulation of MAD2L1 transcript in human CL1-5 cells at 0.05 ug/ml after 24 hrs by semi-quantitative RT-PCR; type: functional, cell-based
Outline: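 CL1-5 cells were seeded at 2.5×10^5 per 60 mm dish and grown 48 h in RPMI with 10% FBS at 37 °C in 5% CO2. Cells then received DMSO or 0.05 μg/mL compound for 24 h. Total RNA was extracted with TRIzol and MAD2L1 was amplified by RT-PCR, with Gβ-like as the control transcript, and bands were compared on gel.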

[10] = Effect on dynein1 mRNA expression in human CL1-5 cells at 0.05 ug/ml after 24 hrs by RT-PCR relative to DMSO control; type: functional
[11] = Antiproliferative activity against human CL1-5 cells; type: functional; conditions: read-out: ED50 (the source's name)
[12] = Effect on Aurora B mRNA expression in human CL1-5 cells at 0.05 ug/ml after 24 hrs by Affymetrix GeneChip microarray relative to DMSO control
[13] = Effect on NEK2A mRNA expression in human CL1-5 cells at 0.05 ug/ml after 24 hrs by Affymetrix GeneChip microarray relative to DMSO control
[14] = Effect on CDK1 mRNA expression in human CL1-5 cells at 0.05 ug/ml after 24 hrs by Affymetrix GeneChip microarray relative to DMSO control
[15] = Effect on cyclinB mRNA expression in human CL1-5 cells at 0.05 ug/ml after 24 hrs by RT-PCR relative to DMSO control; type: functional
[16] = Effect on securin mRNA expression in human CL1-5 cells at 0.05 ug/ml after 24 hrs by RT-PCR relative to DMSO control; type: functional
[17] = Effect on KNSL1 mRNA expression in human CL1-5 cells at 0.05 ug/ml after 24 hrs by RT-PCR relative to DMSO control; type: functional
[18] = Effect on MAD1 mRNA expression in human CL1-5 cells at 0.05 ug/ml after 24 hrs by RT-PCR relative to DMSO control; type: functional
[19] = Effect on Aurora A mRNA expression in human CL1-5 cells at 0.05 ug/ml after 24 hrs by Affymetrix GeneChip microarray relative to DMSO control
[20] = Effect on separase mRNA expression in human CL1-5 cells at 0.05 ug/ml after 24 hrs by RT-PCR relative to DMSO control; type: functional
[21] = Effect on MAD2 mRNA expression in human CL1-5 cells at 0.05 ug/ml after 24 hrs by RT-PCR relative to DMSO control; type: functional
[22] = Effect on dynactin mRNA expression in human CL1-5 cells at 0.05 ug/ml after 24 hrs by RT-PCR relative to DMSO control; type: functional

Row | SMILES | EC50 [2] | EC50 [4] | EC50 [5] | EC50 [6] | EC50 [7] | EC50 [8] | EC50 [1] | EC50 [3] | further results
1 | CCCC1=C(OC)C(CCC)(CCC)C(=O)/C(=C(O)\C=C\c2ccccc2)C1=O | 4.6 µM | 3.6 µM |  | 3.5 µM |  | 8.2 µM | 3.4 µM | 3.7 µM | 
2 | CCCOC1=C(CCC)C(=O)/C(=C(O)/C=C/c2ccccc2)C(=O)C1(CCC)CCC | 2.7 µM | 1.9 µM | 8.3 µM | 2.6 µM | 1.6 µM | 8.6 µM | 2.4 µM | 2 µM | 
3 | CC[C@]1(O)C[C@H]2CN(CCc3c([nH]c4ccccc34)[C@@](C(=O)OC)(c3cc4c(cc3OC)N(C=O)[C@H]3[C@@](O)(C(=O)OC)[C@H](OC(C)=O)[C@]5(CC)C=CCN6CC[C@]43[C@@H]65)C2)C1 [VINCRISTINE] | 0.0024 µM | 0.0048 µM | 0.0029 µM | 0.0242 µM | 0.0121 µM | 0.0121 µM | > 0.1 µM |  | 
4 | CCCC1=C(OCC)C(CCC)(CCC)C(=O)/C(=C(O)\C=C\c2ccccc2)C1=O | 6.4 µM | 4.6 µM | 11.2 µM | 5.6 µM | 2.6 µM | 12.5 µM | 3.5 µM | 4.3 µM | 
5 | CCCC1=C(OC)C(CCC)(CCC)C(=O)/C(=C(O)\C=C\c2ccc(Br)cc2)C1=O | 1.8 µM | 2 µM |  | 2.6 µM |  | 4.7 µM | 1.8 µM | 1.9 µM | Activity [9]: Active; fold change (FC) [10]: 2; EC50 [11]: 0.11 µM; fold change (FC) [12]: 2; fold change (FC) [13]: 2; fold change (FC) [14]: 2; fold change (FC) [15]: 2; fold change (FC) [16]: 2; fold change (FC) [17]: 2; fold change (FC) [18]: 2; fold change (FC) [19]: 2; fold change (FC) [20]: 2; fold change (FC) [21]: 2; fold change (FC) [22]: 2
6 | CCCC1(CC=C(C)C)C(=O)C(C(=O)/C=C/c2ccccc2)=C(O)C(CCC)(CCC)C1=O (stereo not drawn) | 8.2 µM | 7.1 µM | 6.4 µM | 6.7 µM | 5.8 µM | 8.4 µM | 7.3 µM |  | 
7 | COC1=C(CCC(C)C)C(=O)/C(=C(O)/C=C/c2ccccc2)C(=O)C1(CCC(C)C)CCC(C)C | 17.5 µM | 18.4 µM |  | 13 µM | 25.2 µM |  | 20.3 µM | 16.3 µM | ED50 [5]: inactive; ED50 [8]: inactive
8 | COC1=C(CC=C(C)C)C(=O)/C(=C(O)/C=C/c2ccccc2)C(=O)C1(CC=C(C)C)CC=C(C)C [3,3,5-TRIPRENYLDESMOSDUMOTIN C] | 13.3 µM | 10.3 µM | 11.2 µM | 13.7 µM | 8.2 µM | 12.2 µM | 8.9 µM |  | 

The remaining compounds from weak to strong by EC50 [2], led by results:

Row | EC50 [2] | EC50 [4] | EC50 [5] | EC50 [6] | EC50 [7] | EC50 [8] | SMILES | EC50 [1] | EC50 [3] | further results
9 | 12.8 µM | 11.2 µM |  | 11.8 µM |  | 35.6 µM | COC1=C(C)C(O)=C(C(=O)/C=C/c2ccccc2)C(=O)C1(C)C [DESMOSDUMOTIN C] | 9.6 µM | 11.2 µM | 
10 | 10.6 µM | 11.3 µM | 15.5 µM | 15.3 µM | 9.1 µM | 17 µM | CCCC1=C(OCCC(C)C)C(CCC)(CCC)C(=O)/C(=C(O)\C=C\c2ccccc2)C1=O | 19.2 µM |  | 
11 | 8 µM | 7.1 µM | 8 µM | 8.7 µM | 5.3 µM | 9.6 µM | CCCCOC1=C(CCC)C(=O)/C(=C(O)/C=C/c2ccccc2)C(=O)C1(CCC)CCC | 8.9 µM |  | 
12 | 7.9 µM | 4.4 µM | 14.5 µM | 7.5 µM | 3.7 µM | 12.4 µM | COC1=C(CC(C)C)C(=O)/C(=C(O)/C=C/c2ccccc2)C(=O)C1(CC(C)C)CC(C)C | 8.2 µM | 8 µM | 
13 | 7 µM | 6.4 µM | 23.9 µM | 7.8 µM | 4.4 µM | 13 µM | CCCCC1=C(OC)C(CCCC)(CCCC)C(=O)/C(=C(O)\C=C\c2ccccc2)C1=O | 8.6 µM | 5.9 µM | 
14 | 6.4 µM | 8.2 µM | 7.3 µM | 7.8 µM | 5.1 µM | 9.6 µM | CCCOC1=C(CCC)C(=O)/C(=C(O)/C=C/c2ccc(I)cc2)C(=O)C1(CCC)CCC | 6.2 µM |  | 
15 | 4.8 µM | 1.7 µM | 13.4 µM | 8 µM | 4.4 µM | 12.2 µM | CCCC1=C(OCC(C)C)C(CCC)(CCC)C(=O)/C(=C(O)\C=C\c2ccccc2)C1=O | 4.1 µM | 6.9 µM | 
16 | 1.5 µM | 1.4 µM | 2.4 µM | 1.1 µM | 1.8 µM | 2.8 µM | CCCC1=C(OC)C(CCC)(CCC)C(=O)/C(=C(O)\C=C\c2ccc(I)cc2)C1=O | 1.4 µM | 1.8 µM | 
17 | 0.00287 µM | 0.00256 µM | > 0.1 µM | > 0.1 µM | > 0.1 µM | 0.00887 µM | CC(=O)O[C@H]1C(=O)[C@@]2(C)[C@H]([C@H](OC(=O)c3ccccc3)[C@]3(O)C[C@H](OC(=O)[C@H](O)[C@@H](NC(=O)c4ccccc4)c4ccccc4)C(C)=C1C3(C)C)[C@]1(OC(C)=O)CO[C@@H]1C[C@@H]2O [PACLITAXEL] | > 0.1 µM | 0.00209 µM | 
